Results pooled from the literature.
Protocols differ between the studies behind these lines.
Target: Death-associated protein kinase 1 (DAPK1, Homo sapiens, UniProt P53355)

Structure (SMILES)	effect on	action	method	tested at	endpoint	result
Cc1nc(N2CC[C@@H](O)C2)ncc1-c1cc(C(F)(F)F)cc2[nH]ncc12	binding		competition with immobilised ligand	1 µM	remaining binding	89%
COc1cc(/C=C/C(=O)CC(=O)/C=C/c2ccc(O)c(OC)c2)ccc1O	enzyme activity	inhibitor		1 µM	activity vs control	93%
O=C(Nc1cccnn1)N1CC(C/C=C/c2cncc(Oc3ccc(C(F)(F)F)cn3)n2)C1	cell-free assay		competition with immobilised ligand	1 µM	remaining binding	98%
O=C1NC(=O)c2cc(Nc3ccc(F)cc3)c(Nc3ccc(F)cc3)cc21	cell-free assay			0.5 µM	remaining signal	81.3%
COc1cc(Nc2cnc(C#N)c(O[C@H](C)CN(C)C)n2)ncc1-c1cnn(C)c1	enzyme activity	inhibitor	radiometric	1 µM	remaining activity	95%
FC(F)(F)Oc1cccc(-c2cnc3ccc(-c4ccncc4)nn23)c1	enzyme activity	inhibitor	radiometric	1 µM	activity vs control	101%
CNC(=O)c1cc(Oc2ccc(NC(=O)Nc3ccc(Cl)c(C(F)(F)F)c3)cc2)ccn1	enzyme activity	inhibitor		0.3 µM	inhibition	16%
CCOC(=O)c1cc2cc(-c3cc(C(=O)NCc4ccc(C(=O)O)cc4)nn3C)ccc2[nH]1	cell-free assay		competition with immobilised ligand	0.1 µM	remaining binding	84%
Cc1sc(C(=O)NC2COC2)cc1-n1cc(NC(=O)Nc2c(F)cccc2Cl)cn1	enzyme activity	inhibitor		10 µM	remaining activity	104%
N#CCCc1ccc2c(c1)-c1[nH]c3ccc([N+](=O)[O-])cc3c1CC(=O)N2	cell-free assay			0.5 µM	remaining signal	96.5%
CN(C)C1CCN(CC#Cc2nn(C3CCCC3)c3nc(NCc4ccccc4)ncc23)C1 (centres unmarked)	enzyme activity	inhibitor	FRET	1 µM	inhibition	-2%
CC(C)(C)c1nc(-c2cccc(NS(=O)(=O)c3c(F)cccc3F)c2F)c(-c2ccnc(N)n2)s1	enzyme activity	inhibitor	radiometric	1 µM	remaining activity	75%
CCCCN(CCCC)C(=O)CN1C[C@H](c2cc(OC)c3c(c2)OCO3)[C@@H](C(=O)O)[C@@H]1CC(C)(C)CCC	cell-free assay		competition with immobilised ligand	1 µM	remaining binding	100%
Cn1c(=O)n(-c2ccc(C(C)(C)C#N)cc2)c2c3cc(-c4cnc5ccccc5c4)ccc3ncc21	enzyme activity	inhibitor		10 µM	remaining activity	107%
Cc1ccc(Nc2nccc(N(C)c3ccc4c(C)n(C)nc4c3)n2)cc1S(N)(=O)=O	enzyme activity	inhibitor		0.3 µM	inhibition	16%
Nc1ncnc2occ(-c3ccc(NC(=O)Nc4cc(C(F)(F)F)ccc4F)cc3)c12	cell-free assay	inhibitor		20 µM	remaining signal	29%
CS(=O)(=O)CCNCc1ccc(-c2ccc3ncnc(Nc4ccc(OCc5cccc(F)c5)c(Cl)c4)c3c2)o1	cell-free assay			0.5 µM	remaining signal	107%
C[C@@H]1CN(c2cc(-c3nn(C)c4ccc(OC5(C)CC5)cc34)ncn2)C[C@H](C)O1	cell-free assay		competition with immobilised ligand	1 µM	remaining binding	100%
CC/C(=N\NC(=O)NCc1cccc(O)c1)c1ccc(O)c(C)c1O	enzyme activity	inhibitor		0.1 µM	inhibition	-1.6%
CS(=O)(=O)N1CCCC(NC(=O)[C@H](CCC2CCCCC2)NC(=O)c2ccc(CNc3ncnc4c3nnn4-c3ccccc3)cc2)C1 (some centres unmarked)	cell-free assay		competition with immobilised ligand	0.1 µM	remaining binding	92%
Cc1cc(NC(=O)c2cccc3cc(-c4cccc5[nH]nc(N)c45)ccc23)ccc1F	enzyme activity	inhibitor		0.1 µM	activity vs control	88%
C[C@@]1(Cc2ccc(C#N)cc2)C(=O)N(c2cc(Cl)cc(Cl)c2)c2ncc(C(=O)NC3(c4nc(C5CCC5)no4)CC3)n21	cell-free assay		competition with immobilised ligand	1 µM	remaining binding	100%
Cc1ccc(NC(=O)c2ccc(C)c(C(F)(F)F)c2)cc1C#Cc1nn(C2CCC(O)CC2)c2ncnc(N)c12 (centres unmarked)	cell-free assay			10 µM	remaining signal	97%
CS(=O)(=O)NCC[C@H](NC(=O)c1cncc2c1cnn2-c1ccc(F)cc1)c1ccnc(S(C)(=O)=O)c1	cell-free assay		competition with immobilised ligand	1 µM	remaining binding	100%
CCN(CC)CCNC(=O)c1c(C)[nH]c(/C=C2\C(=O)Nc3ccc(F)cc32)c1C	cell-free assay			0.5 µM	remaining signal	66.9%
Cc1cnc(NC2CCOCC2)nc1-n1cnc(C(=O)NC(CN)c2cc(F)cc(Cl)c2)c1 (centres unmarked)	enzyme activity	inhibitor	radiometric	1 µM	remaining activity	96%
